Test results as given in ChEMBL document CHEMBL1124765, “Synthesis and biological properties of novel phosphotriesters: a new approach to the introduction of biologically active nucleotides into cells” (J Med Chem, 1990).
In brackets after ≈: the same amount, converted by molar mass. Several values for one entry are separate records, joined by “and”; a condition that tells them apart may be missing. Identical values can stand only once.

Key:
Assay type in all cases: functional
Mus musculus [1] = test: Topical treatment of intracutaneous TK- herpes simplex virus type 1 of strain VMW 1837 infection of Nu/nu mice for mean day of appearance of skin lesions and/or paralysis of the hind legs at 1% concentration (v/v in DMSO)
In short: (§1)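 Inocula were TK⁻ HSV-1 at 10⁶ CCID50/0.05 mL or HSV-1 KOS at 10^4.7 PFU/0.05 mL. Test formulations in DMSO were applied topically four times daily for 5 days, starting at infection. Skin lesions, hind-leg paralysis and death were recorded daily for 28 (KOS) or 49 (TK⁻) days, with five mice per group.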

Human alphaherpesvirus 1 [2] = test: Evaluated for the minimum inhibitory concentration (MIC) in primary rabbit kidney (PRK) by 50% upon pre-incubation in medium containing 10% fetal calf serum at 37 degree Centigrade for 24 hr against TK- herpes simplex virus type 1 (TK- HSV-1) with st
In short: (§2)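 Compounds were preincubated in medium with 10% fetal calf serum for 24 h at 37 °C before addition to the cells. Confluent primary rabbit kidney monolayers were infected with 100 CCID50 of virus and adsorbed for 1 h. Residual virus was removed and cells were incubated with varying compound concentrations. The endpoint was 50% reduction of cytopathogenicity, read when infected controls reached full CPE.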

Human alphaherpesvirus 1 [3] = test: Evaluated for the minimum inhibitory concentration (MIC) in primary rabbit kidney (PRK) by 50% against TK- herpes simplex virus type 1 (TK- HSV-1) with strain VMW 1837.
In short: (§3)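 Confluent primary rabbit kidney cell monolayers were infected with 100 CCID50 of virus. After 1 h adsorption, residual virus was removed and cells were incubated with serial compound concentrations. Cytopathogenicity was scored once it reached completion in untreated infected controls. The endpoint was the concentration reducing virus-induced cytopathogenicity by 50%.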

Human alphaherpesvirus 2 [4] = test: Evaluated for the minimum inhibitory concentration (MIC) in primary rabbit kidney (PRK) by 50% upon preincubation in medium containing 10% fetal calf serum at 37 degree Celsius for 24 hr against herpes simplex virus type-2 (HSV-2) with strains G; in short: as §2
Vaccinia virus [5] = test: Evaluated for the minimum inhibitory concentration (MIC) in primary rabbit kidney (PRK) by 50% against Vaccinia virus; conditions: Orthopoxvirus vaccinia; in short: as §3
Human alphaherpesvirus 1 [6] = test: Evaluated for the minimum inhibitory concentration (MIC) in primary rabbit kidney (PRK) by 50% upon preincubation in medium containing 10% fetal calf serum at 37 degree Centigrade for 24 hr against TK- herpes simplex virus type 1 (TK- HSV-1) with st; in short: as §2
Human alphaherpesvirus 1 [7] = test: Evaluated for the minimum inhibitory concentration (MIC) in primary rabbit kidney (PRK) by 50% upon preincubation in medium containing 10% fetal calf serum at 37 degree Centigrade for 24 hr against herpes simplex virus type-1 (HSV-1) with strain McI; in short: as §2
Human alphaherpesvirus 1 [8] = test: Evaluated for the minimum inhibitory concentration (MIC) in primary rabbit kidney (PRK) by 50% upon pre-incubation in medium containing 10% fetal calf serum at 37 degree Centigrade for 24 hr against herpes simplex virus type-1 (HSV-1) with strainKOS; in short: as §2
Vaccinia virus [9] = test: Evaluated for the minimum inhibitory concentration (MIC) in primary rabbit kidney (PRK) by 50% upon pre-incubation in medium containing 10% fetal calf serum at 37 degree Centigrade for 24 hr against Vaccinia virus; conditions: Orthopoxvirus vaccinia; in short: as §2
Human alphaherpesvirus 1 [10] = test: Evaluated for the minimum inhibitory concentration (MIC) in primary rabbit kidney (PRK) by 50% against herpes simplex virus type-1 (HSV-1) with strains McIntyre
In short: (§4)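 Confluent primary rabbit kidney cell cultures infected with 100 CCID50 virus; after 1 h adsorption residual virus removed and cells incubated with varying compound concentrations. Cytopathogenicity scored when complete in infected untreated controls; MIC = concentration reducing virus-induced cytopathogenicity by 50%. Compounds tested as such or after preincubation in medium with 10% fetal calf serum, 24 h, 37 °C.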

Human alphaherpesvirus 1 [11] = test: Evaluated for the minimum inhibitory concentration (MIC) in primary rabbit kidney (PRK) by 50% upon preincubation in medium containing 10% fetal calf serum at 37 degree Celsius for 24 hr against herpes simplex virus type-1 (HSV-1) with strainF; in short: as §2
Human alphaherpesvirus 1 [12] = test: Evaluated for the minimum inhibitory concentration (MIC) in primary rabbit kidney (PRK) by 50% against TK- herpes simplex virus type 1 (TK- HSV-1) with strain B2006; in short: as §3
Human alphaherpesvirus 2 [13] = test: Evaluated for the minimum inhibitory concentration (MIC) in primary rabbit kidney (PRK) by 50% upon preincubation in medium containing 10% fetal calf serum at 37 degree Centigrade for 24 hr against herpes simplex virus type-2 (HSV-2) with strains 19; in short: as §2
Mus musculus [14] = test: Topical treatment of intracutaneous TK- herpes simplex virus type 1 of strain VMW 1837 infection of Nu/nu mice for mean day of appearance of skin lesions and/or paralysis of the hind legs at 3% concentration (v/v in DMSO); in short: as §1
Oryctolagus cuniculus [15] = species: Oryctolagus cuniculus; test: Evaluated for the minimum cytotoxic concentration (MCC) upon preincubation of rabbit kidney cells in medium containing 10% fetal calf serum at 37 degree Celsius for 24 hr
In short: (§5)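 Primary rabbit kidney cell cultures were exposed to compounds, some preincubated 24 h at 37 °C in medium with 10% fetal calf serum. The minimum cytotoxic concentration was the level causing a microscopically detectable change in normal cell morphology.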

[16] = test system: Vesicular stomatitis virus; test: Evaluated for the minimum inhibitory concentration (MIC) in primary rabbit kidney (PRK) by 50% against Vesicular stomatitis virus; in short: as §3
[17] = test system: Vesicular stomatitis virus; test: Evaluated for the minimum inhibitory concentration (MIC) in primary rabbit kidney (PRK) by 50% upon pre-incubation in medium containing 10% fetal calf serum at 37 degree Centigrade for 24 hr against Vesicular stomatitis virus; in short: as §2
Human alphaherpesvirus 2 [18] = test: Evaluated for the minimum inhibitory concentration (MIC) in primary rabbit kidney (PRK) by 50% against herpes simplex virus type-2 (HSV-2) with strains G; in short: as §3
Human alphaherpesvirus 2 [19] = test: Evaluated for the minimum inhibitory concentration (MIC) in primary rabbit kidney (PRK) by 50% against herpes simplex virus type-2 (HSV-2) with strains 196; in short: as §4
Human alphaherpesvirus 2 [20] = test: Evaluated for the minimum inhibitory concentration (MIC) in primary rabbit kidney (PRK) by 50% upon preincubation in medium containing 10% fetal calf serum at 37 degree Celsius for 24 hr against herpes simplex virus type-2 (HSV-2) with strains Ly; in short: as §2
Human alphaherpesvirus 1 [21] = test: Evaluated for the minimum inhibitory concentration (MIC) in primary rabbit kidney (PRK) by 50% against herpes simplex virus type-1 (HSV-1) with strains F; in short: as §4
Human alphaherpesvirus 1 [22] = test: Evaluated for the minimum inhibitory concentration (MIC) in primary rabbit kidney (PRK) by 50% against herpes simplex virus type-1 (HSV-1) with strains KOS; in short: as §4
Mus musculus [23] = species: Mus musculus; test: Mean time survival (MTS) of the mice at the end of 28 or 49 days.; in short: as §1
Human alphaherpesvirus 2 [24] = test: Evaluated for the minimum inhibitory concentration (MIC) in primary rabbit kidney (PRK) by 50% against herpes simplex virus type-2 (HSV-2) with strains Lyons; in short: as §4
Oryctolagus cuniculus [25] = species: Oryctolagus cuniculus; test: Evaluated for the minimum cytotoxic concentration (MCC) upon preincubation of rabbit kidney cells; in short: as §5
Mus musculus [26] = test: Topical treatment of intracutaneous TK- herpes simplex virus type 1 of strain VMW 1837 infection of Nu/nu mice for mean day of appearance of skin lesions and/or paralysis of the hind legs at 0.3% concentration (v/v in DMSO); in short: as §1
Human alphaherpesvirus 1 [27] = test: Evaluated for the minimum inhibitory concentration (MIC) in primary rabbit kidney (PRK) by 50% against TK- herpes simplex virus type 1 (TK- HSV-1) with strain VMW 1837; in short: as §3
Human alphaherpesvirus 2 [28] = test: Evaluated for the minimum inhibitory concentration (MIC) in primary rabbit kidney (PRK), by 50% upon pre-incubation in medium containing 10% fetal calf serum at 37 degree Centigrade for 24 hr against herpes simplex virus type-2 (HSV-2) with strains 1; in short: as §2
Human alphaherpesvirus 2 [29] = test: Evaluated for the minimum inhibitory concentration (MIC) in primary rabbit kidney (PRK), by 50% upon preincubation in medium containing 10% fetal calf serum at 37 degree Celsius for 24 hr against herpes simplex virus type-2 (HSV-2) with strains G; in short: as §2
Human alphaherpesvirus 1 [30] = test: (§6) Evaluated for the minimum inhibitory concentration (MIC) in primary rabbit kidney (PRK), by 50% upon preincubation in medium containing 10% fetal calf serum at 37 degree Celsius for 24 hr against TK- herpes simplex virus type 1 (TK- HSV-1) with s; in short: as §2
[31] = test system: Vesicular stomatitis virus; test: Evaluated for the minimum inhibitory concentration (MIC) in primary rabbit kidney (PRK), by 50% upon preincubation in medium containing 10% fetal calf serum at 37 degree Celsius for 24 hr against vesicular stomatitis virus; in short: as §2
Human alphaherpesvirus 1 [32] = test: Evaluated for the minimum inhibitory concentration (MIC) in primary rabbit kidney (PRK), by 50% upon preincubation in medium containing 10% fetal calf serum at 37 degree Centigrade for 24 hr against herpes simplex virus type-1 (HSV-1) with strain Mc; in short: as §2
Human alphaherpesvirus 1 [33] = test: Evaluated for the minimum inhibitory concentration (MIC) in primary rabbit kidney (PRK), by 50% against TK- herpes simplex virus type 1 (TK- HSV-1) with strain B2006; in short: as §3
Human alphaherpesvirus 1 [34] = test: as §6; in short: as §2; remark: listed apart in the source
Human alphaherpesvirus 1 [35] = test: Evaluated for the minimum inhibitory concentration (MIC) in primary rabbit kidney (PRK) by 50% upon preincubation in medium containing 10% fetal calf serum at 37 degree Celsius for 24 hr against herpes simplex virus type-1 (HSV-1) with strain KOS; in short: as §2
Human alphaherpesvirus 1 [36] = test: Evaluated for the minimum inhibitory concentration (MIC) in primary rabbit kidney (PRK) by 50% upon preincubation in medium containing 10% fetal calf serum at 37 degree Celsius for 24 hr against herpes simplex virus type-1 (HSV-1) with strain F; in short: as §2
Vaccinia virus [37] = test: Evaluated for the minimum inhibitory concentration (MIC) in primary rabbit kidney (PRK), by 50% upon preincubation in medium containing 10% fetal calf serum at 37 degree Celsius for 24 hr against Vaccinia virus; conditions: Orthopoxvirus vaccinia; in short: as §2
Human alphaherpesvirus 2 [38] = test: Evaluated for the minimum inhibitory concentration (MIC) in primary rabbit kidney (PRK), by 50% upon pre-incubation in medium containing 10% fetal calf serum at 37 degree Centigrade for 24 hr against herpes simplex virus type-2 (HSV-2) with strains L; in short: as §2
[39] = Oryctolagus cuniculus, kidney, read-out: MCC

## CS(=O)(=O)c1ccc(OP(=O)(OC[C@H]2O[C@@H](n3cc(/C=C/Br)c(=O)[nH]c3=O)C[C@@H]2O)OC[C@H]2O[C@@H](n3cc(/C=C/Br)c(=O)[nH]c3=O)C[C@@H]2O)cc1
Mus musculus [1]
  Mean day appearance of lesions: 10.4
Human alphaherpesvirus 1 [2]
  MIC: 300 µg/mL (≈ 340 µM)
Human alphaherpesvirus 1 [3]
  MIC: > 400 µg/mL
Human alphaherpesvirus 2 [4]
  MIC: 150 µg/mL (≈ 170 µM)
Vaccinia virus [5]
  MIC: > 400 µg/mL
Human alphaherpesvirus 1 [6]
  MIC: > 400 µg/mL
Human alphaherpesvirus 1 [7]
  MIC: 0.7 µg/mL (≈ 0.793 µM)
Human alphaherpesvirus 1 [8]
  MIC: 0.2 µg/mL (≈ 0.227 µM)
Vaccinia virus [9]
  MIC: 70 µg/mL (≈ 79.3 µM)
Human alphaherpesvirus 1 [10]
  MIC: 2 µg/mL (≈ 2.27 µM)
Human alphaherpesvirus 1 [11]
  MIC: 0.2 µg/mL (≈ 0.227 µM)
Human alphaherpesvirus 1 [12]
  MIC: > 400 µg/mL
Human alphaherpesvirus 2 [13]
  MIC: > 400 µg/mL
Mus musculus [14]
  Mean day appearance of lesions: 9.7
Oryctolagus cuniculus [15]; [39]
  MCC: > 400 µg/mL
[16]
  MIC: > 400 µg/mL
[17]
  MIC: > 400 µg/mL
Human alphaherpesvirus 2 [18]
  MIC: > 200 µg/mL
Human alphaherpesvirus 2 [19]
  MIC: > 400 µg/mL
Human alphaherpesvirus 2 [20]
  MIC: 200 µg/mL (≈ 227 µM)
Human alphaherpesvirus 1 [21]
  MIC: 2 µg/mL (≈ 2.27 µM)
Human alphaherpesvirus 1 [22]
  MIC: 2 µg/mL (≈ 2.27 µM)
Mus musculus [23]
  MTS: 15 days and 24.2 days and 37.8 days
Human alphaherpesvirus 2 [24]
  MIC: > 400 µg/mL
Oryctolagus cuniculus [25]
  MCC: > 400 µg/mL
Mus musculus [26]
  Mean day appearance of lesions: 16.7

## CS(=O)(=O)c1ccc(OP(=O)(OCCOCn2cnc3c(O)nc(N)nc32)OCCOCn2cnc3c(O)nc(N)nc32)cc1
Human alphaherpesvirus 1 [27]
  MIC: 70 µg/mL (≈ 105 µM)
Mus musculus [1]
  Mean day appearance of lesions: 23.6
Human alphaherpesvirus 2 [28]
  MIC: 0.3 µg/mL (≈ 0.45 µM)
Human alphaherpesvirus 2 [29]
  MIC: 0.2 µg/mL (≈ 0.3 µM)
Human alphaherpesvirus 1 [30]
  MIC: 150 µg/mL (≈ 225 µM)
[31]
  MIC: > 200 µg/mL
Vaccinia virus [5]
  MIC: > 200 µg/mL
Human alphaherpesvirus 1 [32]
  MIC: 0.7 µg/mL (≈ 1.05 µM)
Human alphaherpesvirus 1 [10]
  MIC: 1 µg/mL (≈ 1.5 µM)
Human alphaherpesvirus 1 [33]
  MIC: 150 µg/mL (≈ 225 µM)
Mus musculus [14]
  Mean day appearance of lesions: 29.7
Oryctolagus cuniculus [15]
  MCC: 400 µg/mL
Oryctolagus cuniculus [15]; [39]
  MCC: 400 µg/mL
[16]
  MIC: > 200 µg/mL
Human alphaherpesvirus 2 [19]
  MIC: 0.4 µg/mL (≈ 0.6 µM)
Human alphaherpesvirus 1 [34]
  MIC: 40 µg/mL (≈ 60 µM)
Human alphaherpesvirus 1 [35]
  MIC: 0.4 µg/mL (≈ 0.6 µM)
Human alphaherpesvirus 1 [21]
  MIC: 0.7 µg/mL (≈ 1.05 µM)
Human alphaherpesvirus 1 [22]
  MIC: 0.7 µg/mL (≈ 1.05 µM)
Mus musculus [23]
  MTS: 40.2 days and 40.6 days and 33.4 days
Human alphaherpesvirus 2 [24]
  MIC: 0.4 µg/mL (≈ 0.6 µM)
Human alphaherpesvirus 1 [36]
  MIC: 0.4 µg/mL (≈ 0.6 µM)
Vaccinia virus [37]
  MIC: > 200 µg/mL
Mus musculus [26]
  Mean day appearance of lesions: 17.6
Human alphaherpesvirus 2 [38]
  MIC: 0.4 µg/mL (≈ 0.6 µM)
